# Screens (PubChem)
# mABHD4 FP – inhibitors of mouse ABHD4; inhibition, % at 8.92 µM; purified mABHD4, FP-Rh probe fluorescence polarization; Q8VD66; AID 720543; 0.54% of 370,000 active;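 active = inhibition exceeding the mean over every tested compound plus 3 SD, cut at about 30% in these data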;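 note: 0% = plate median of compound wells and 100% = S159A mutant with DMSO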
#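 Assay system: mABHD4 protein; medium: HEPES pH 7.0, NaCl, Pluronic buffer; dosing: 8.92 µM, single dose; schedule: 45 min + 60 min at 25 °C; signal: FP readout, ex 525 nm / em 598 nm; read-out: normalized percent inhibition of probe labeling; repeats: single replicate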
# PAFAH2 inh – PAFAH2 (human) inhibition; inhibition, % at 3.39 µM; recombinant PAFAH2, FP-rhodamine activity probe, fluorescence polarization; Q99487; 0.99% of 340,000 active;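 active = inhibition above the mean over all tested compounds plus 3 SD, cut at about 30% in these data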;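 note: inhibitors block probe labeling of enzyme so polarization drops; 0% = enzyme with DMSO and 100% = wells lacking PAFAH2 protein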
# PAFAH1B2 inh – blocks human PAF acetylhydrolase 1b catalytic subunit 2. P68402. recombinant PAFAH1B2, FP-rhodamine activity probe, fluorescence polarization. inhibition, % at 3.39 µM. 1.2% of 340,000 active;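 active = inhibition above the mean of all tested compounds plus 3 SD, cut at about 24% in these data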;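 note: 0% = enzyme with DMSO and 100% = wells lacking PAFAH1B2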
# HTRA1 inhibitor – HTRA1 (human) protease inhibition; Q92743; recombinant HTRA1, FP-rhodamine activity-based probe, fluorescence polarization; inhibition, % at 5.96 µM; 0.5% of 340,000 active; in the data active = inhibition above about 36%;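 note: 0% = enzyme with DMSO and 100% = wells lacking enzyme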
# Target sequence (Q92743 whole entry, looked up): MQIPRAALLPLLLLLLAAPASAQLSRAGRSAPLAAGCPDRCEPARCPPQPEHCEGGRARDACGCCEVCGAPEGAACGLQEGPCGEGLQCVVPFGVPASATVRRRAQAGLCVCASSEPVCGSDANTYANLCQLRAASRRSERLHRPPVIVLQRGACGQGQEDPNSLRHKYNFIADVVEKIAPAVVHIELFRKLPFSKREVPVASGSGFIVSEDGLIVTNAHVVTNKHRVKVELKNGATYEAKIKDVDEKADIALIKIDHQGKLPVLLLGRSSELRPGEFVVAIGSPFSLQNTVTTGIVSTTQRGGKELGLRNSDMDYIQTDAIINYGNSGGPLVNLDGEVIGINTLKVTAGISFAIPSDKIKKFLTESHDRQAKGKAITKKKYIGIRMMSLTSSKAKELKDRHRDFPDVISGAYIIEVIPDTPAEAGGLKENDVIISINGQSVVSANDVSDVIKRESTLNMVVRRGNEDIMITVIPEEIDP
# PAFAH1B3 inh – PAFAH1B3 (human) inhibition. 0.28% of 340,000 active. inhibition, % at 3.39 µM. Q15102. AID 492972. recombinant PAFAH1B3, FP-rhodamine probe, fluorescence polarization;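 active = inhibition above the screen-wide average of all tested compounds plus 3 SD, cut at about 25% in these data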;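 note: 0% = enzyme with DMSO only and 100% = wells lacking PAFAH1B3 protein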
# pPAFAH inh – inhibitors of human plasma PAF acetylhydrolase (pPAFAH); Q13093; recombinant pPAFAH, FP-rhodamine probe fluorescence polarization; AID 463082; 1.5% of 330,000 active; inhibition, % at 3.39 µM;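 active = inhibition above the mean inhibition across the screen plus 3 SD, cut at about 25% in these data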;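 note: inhibitors block binding of the rhodamine activity-based probe so polarization drops; 0% = enzyme with DMSO and 100% = wells lacking pPAFAH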
# Active calls of the source: *; · = no result given. Only some compounds are listed: those with a hit (about 2.8% of all), similar ones and a draw of the others.
SMILES,mABHD4 FP,PAFAH2 inh,PAFAH1B2 inh,HTRA1 inhibitor,PAFAH1B3 inh,pPAFAH inh
COc1ccc(C(=O)NC23CC4CC(CC(C4)C2)C3)cc1,3,12,9,-2,5,0
CC(NC(=O)/C=C/c1cnc2ccccc2n1)C12CC3CC(CC(C3)C1)C2 (configuration not stated),-4,12,24*,-57,8,5
S=c1[nH]nc(-c2cccnc2)n1/N=C/C=C/c1ccco1,4,5,1,8,11,19
C=C(C(=O)O)C1CCC2(C)CCCC(C)(O)C2C1 (configuration not stated),3,3,29*,0,6,2
COc1ccc2c(c1)N[C@@](CCNC=O)(c1[nH]c3ccccc3c1CCNC=O)C2=O,-2,·,·,·,·,·
CN(CC(=O)Nc1ccccc1Cl)C(=O)COC(=O)CSc1ccc(F)cc1,-3,0,15,3,-4,23
Cc1cccc(NC2=C/C(=N/S(=O)(=O)c3cccs3)c3ccccc3C2=O)c1,13,14,23,9,64*,22
Cc1ccc(NCC(=O)N/N=C\C(Br)=C\c2ccccc2)cc1,3,-8,7,-10,14,27*
Cc1cc(OC[C@@H](O)CN2CCC(C(O)(c3ccccc3)c3ccccc3)CC2)ccc1Br,13,·,·,·,·,·
CCCc1cc(=O)oc2c3c(c4c(c12)OC(C)(C)C=C4)OC(C)C(C)C3O (configuration not stated),-5,12,4,-84,-4,31*
CCOC(=O)c1ccc(NC(=O)C2(c3ccc(Cl)cc3)CCCC2)cc1,-3,-9,29*,-2,-1,-2
COc1ccccc1-n1c(SCC(=O)N2CCOCC2)nc(O)cc1=O,0,0,-4,10,7,34*
Cc1ccc(S(=O)(=O)N(C)C)cc1NC(=O)COC(=O)CSc1ccccc1,1,15,18,2,6,28*
O=C(COC(=O)CSc1ccc(F)cc1)NCCCc1ccccc1,6,9,29*,5,1,19
O=C(O)CN1C(=O)C2C3CC(C2C1=O)C1C(c2ccccc2)c2sc(=O)[nH]c2SC31 (configuration not stated),2,-8,72*,-2,5,2
C[C@H]1CN([C@@H](C)CO)C(=O)c2cccc(NC(=O)Nc3ccc(C(F)(F)F)cc3)c2O[C@H]1CN(C)C,1,-13,3,11,10,30*
O=[N+]([O-])c1ccc(Cn2ccc3ccc(-c4ccc5ccn(Cc6ccccc6)c5c4)cc32)cc1,2,·,·,·,·,·
CCNc1ccc(C(=O)OCC(=O)NCc2ccc(C)cc2)cc1[N+](=O)[O-],1,1,1,-10,1,-2
CC(C)(C)NC(=O)C(c1cccnc1)N(C(=O)c1cccs1)c1ccc(C(C)(C)C)cc1 (configuration not stated),-3,·,·,·,·,·
Nc1c(C(=O)c2ccccc2)sc2snc(SCC(=O)c3ccccc3)c12,15,44*,15,14,15,27*
C#CCNC(=O)C[C@@H]1C(=O)N(CCc2ccc(Cl)cc2)/C2=C/CCCCC[C@@]21C(=O)OCC,21,·,·,·,·,·
O=C(O)c1cc(N/N=C/c2c(O)ccc3ccccc23)ccc1Cl,21,29,18,11,20,11
Cc1ccccc1NC(=O)[C@@H]1CCCN1S(=O)(=O)c1cccc2cccnc12,0,·,·,·,·,·
Cc1ccc(NC(=O)COC(=O)c2ccc([N+](=O)[O-])s2)c(C)c1,4,39*,16,28,28*,11
C[C@@H]1COc2cc(N3CCCC3)ccc2S(=O)(=O)N1C,6,·,·,·,·,·
SMILES,mABHD4 FP,PAFAH2 inh,PAFAH1B2 inh,HTRA1 inhibitor,PAFAH1B3 inh,pPAFAH inh
Cc1cccc(NC(=O)CSc2ncnc3sc4c(c23)CCCC4)c1,-4,·,·,·,·,·
CCC(CC)C(=O)NCc1ccc2c(c1)cc(C)n2C,9,3,1,14,8,-2
COc1cc(-c2oc3cc(O)cc(O)c3c(=O)c2O[C@@H]2O[C@H](COC3O[C@@H](C)[C@H](O)[C@@H](O)[C@H]3O)[C@@H](O)[C@H](O)[C@H]2O)ccc1O (some centres not stated),-8,-8,4,-4,6,-4
COc1ccc(C(=S)N2CCOCC2)cc1OS(=O)(=O)c1ccc(Br)cc1,1,3,34*,-5,9,0
O=C(COC(=O)CC1CCCC1)Nc1cc2c(cc1Cl)C(=O)c1ccccc1C2=O,19,10,2,9,-3,13
O=C(COC(=O)CNC(=O)c1ccc(Cl)cc1Cl)Nc1cccc(S(=O)(=O)N2CCCC2)c1,-7,4,1,-3,4,30*
Cc1ccc(N2CC(C(=O)Nc3nnc(SCC(N)=O)s3)CC2=O)cc1C (configuration not stated),1,2,3,-4,0,-1
Cc1c(C)c2c(OCC(=O)N[C@@H](CC(C)C)C(=O)O)cc3c(c2oc1=O)CCC(C)(C)O3,-9,75*,44*,-4,-3,·
CC(=O)NC1=C(NC2CCS(=O)(=O)C2)C(=O)c2ccccc2C1=O (configuration not stated),4,-2,4,2,7,4
CCOc1ccc(N(CC(=O)NCCc2ccc(Cl)cc2)S(=O)(=O)c2c(C)[nH]c(=O)[nH]c2=O)cc1,-4,7,28*,-1,11,6
Cc1ccc(S(=O)(=O)Nc2ccc(C(=O)Nc3cc(C)on3)cc2)cc1,-2,-12,6,-6,0,23
CS(=O)(=O)c1ccc(Cl)c(NC(=O)COC(=O)c2ccc(S(=O)(=O)N3CCCC3)cc2)c1,-8,-2,0,1,0,7
Oc1c(Cl)cc(Cl)cc1/C=N/c1nc(-c2ccc(Cl)cc2)cs1,·,8,48*,-18,4,15
CCOc1ccc(NS(=O)(=O)c2ccc(C(=O)N3CCN(c4ncccn4)CC3)cc2)cc1,-4,-6,4,2,9,27*
COc1ccc(NC(=O)N(C)C[C@H]2Oc3c(NS(=O)(=O)c4cccs4)cccc3C(=O)N([C@H](C)CO)C[C@@H]2C)cc1,2,0,4,-2,10,-2
COCCCNC(=O)C[C@H]1C[C@@]2(C(=O)OC)C(=C[C@H](COCc3ccccc3)O[C@@H]2C)N(Cc2ccco2)C1=O,0,·,·,·,·,·
O=C(COC(=O)c1cc(=O)c2ccccc2o1)NC1CCCC1,1,8,3,-1,-3,1
CCc1n[nH]c(=S)n1/N=C/c1ccc(N(C)c2ccccc2)cc1,5,-1,-6,-3,11,26*
O=S1(=O)CCOC[C@H](c2ccccc2)N1Cc1ccccc1F,-6,-5,29*,3,3,3
CC(=O)NC(c1ccc(C)cc1)c1cc([N+](=O)[O-])c2cccnc2c1O (configuration not stated),12,9,5,30,4,28*
C[N+]1=C(N)NC2=C3CCCCC3n3c(=O)n(-c4ccccc4)c(=O)n3C2C1 (configuration not stated),4,·,·,·,·,·
CC(C)=CCC/C(C)=C/CN1C(=O)N(c2ccc(F)cc2)[C@H]2C[C@@H](c3ccccc3)[C@@H](C)[C@@H](C(=O)N3CCOCC3)C[C@H]21,-2,·,·,·,·,·
O=C(C1CCCN(S(=O)(=O)c2ccc(F)cc2)C1)N1CCN(Cc2ccccc2)CC1 (configuration not stated),2,·,·,·,·,·
Clc1ccc(SCCn2ccnc2)cc1,-8,1,35*,-1,7,0
